# Data from ChEMBL document CHEMBL4028805, “Phenylthiazole Antibacterial Agents Targeting Cell Wall Synthesis Exhibit Potent Activity in Vitro and in Vivo against Vancomycin-Resistant Enterococci” (J Med Chem, 2017).
# Calls of active or inactive are those of the source.
# Columns and labels:
# Enterococcus faecalis [1] = experiment: Potentiation of vancomycin-induced antibacterial activity against Enterococcus faecalis HM-934 assessed as fold reduction in vancomycin MIC preincubated for 30 mins followed by vancomycin addition measured after 18 to 21 hrs; assay type: functional
# Outline: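 VRE suspensions at 5×10^5 CFU/mL preincubated with compound at ½ × MIC for 30 min at room temperature. […] Fold reduction calculated as vancomycin MIC alone over MIC in combination.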
# Enterococcus faecalis [2] = experiment: Antibacterial activity against Enterococcus faecalis ATCC 31975 at 4 to 8 times MIC after 48 hrs by broth microdillution method; assay type: functional
# Outline: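 Single-step resistance selection. Cultures of 5 × 10^8 to 5 × 10^10 CFU/mL spread on TSA containing compound at 2×, 4× or 8× MIC and incubated aerobically at 37 °C for 48 h. Colony MICs rechecked by broth microdilution. Frequency calculated as resistant colonies per inoculum.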
# [3] = Inhibition of Escherichia coli UPPP expressed in Escherichia coli C41(DE3) using FPP as substrate preincubated for 15 mins followed by substrate addition measured after 20 mins by malachite green assay
# Outline: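 Purified E. coli UPPP (0.125 μM) preincubated 15 min at room temperature with inhibitor (300 to 0.8 μM) in 50 mM HEPES, 150 mM NaCl, 10 mM MgCl2, 0.02% DDM, pH 7.5. Then 35 μM FPP added, 20 min at 37 °C. Released phosphate measured by malachite green at 620 nm after 30 min. IC50 from dose-response curves. Bacitracin used as control.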
# Escherichia coli [4] = experiment: Antibacterial activity against tolC deficient Escherichia coli assessed as formation of misshapen cells at 25 ug/ml after 2 hrs in presence of sucrose by FM4-64/DAPI/SYTOX Green staining-based deconvolution microscopic analysis; assay type: functional
# Enterococcus faecalis [5] = experiment: Synergistic antimicrobial activity against Enterococcus faecalis ATCC 51299 after 20 hrs in presence of doxycycline by checkerboard assay; assay type: functional
# Outline: (§1)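 Checkerboard in TSB with a starting inoculum of 1×10^5 CFU/mL. Compound and antibiotic diluted from 2× or 4× MIC along perpendicular axes. Incubated 20 h at 37 °C. ΣFIC calculated: ≤0.5 synergy, >0.5 to <2 additive, 2–4 indifference, >4 antagonism.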
# Pseudomonas aeruginosa [6] = experiment: Antibacterial activity against Pseudomonas aeruginosa ATCC 15442 after 18 to 22 hrs in absence of colistin by broth microdilution method; assay type: functional
# Enterococcus faecium [7] = experiment: Bactericidal activity against vancomycin-resistant Enterococcus faecium ATCC 700221 assessed as bacterial regrowth at 4 times MIC after 22 hrs by time-kill assay; assay type: functional
# Outline: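 Late-log cells diluted to ~5 × 10^6 CFU/mL and exposed in triplicate to 4 × MIC, in TSB (E. faecalis HM-201) or BHI (E. faecium ATCC 700221) at 37 °C. Sampled at 0, 2, 4, 6, 8, 10, 12 and 24 h, diluted serially in PBS and plated on TSA or BHI agar. CFU/mL counted after 18–22 h. DMSO served as negative control.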
# Escherichia coli [8] = experiment: Antibacterial activity against tolC deficient Escherichia coli assessed as cell shape defects at 25 ug/ml after 30 mins in presence of sucrose by FM4-64/DAPI/SYTOX Green staining-based deconvolution microscopic analysis; assay type: functional
# HRT-18 cell line [9] = experiment: Cytotoxicity against human HRT18 cells assessed as reduction in cell viability up to 20 ug/ml after 2 hrs by MTS assay; assay type: cell-based; settings: hrt-18, 2 h
# Outline: (§2)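 HRT-18 cells maintained in RPMI-1640 with 10% fetal horse serum at 37 °C, 5% CO2. Exposed to 5, 10, 20 or 40 μg/mL for 2 or 24 h, then MTS added and absorbance read at 490 nm. Viability expressed relative to untreated cells, n ≥ 3, one-way ANOVA with Dunnett's test.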
# Caenorhabditis elegans = experiment: Toxicity in Caenorhabditis elegans AU37 assessed as worm survival at 20 ug/ml after 24 hrs by microscopic analysis; settings: caenorhabditis elegans, 24 h
# Outline: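 Adult C. elegans AU37, 15–20 per well, exposed in triplicate to 10 or 20 μg/mL, with sterile water as negative control. Viability checked by microscopy. Result reported as percent viable worms after 24 h exposure.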
# HRT-18 cell line [10] = experiment: Cytotoxicity against human HRT18 cells assessed as reduction in cell viability at 20 ug/ml after 24 hrs by MTS assay; assay type: cell-based; settings: hrt-18, 24 h; outline: as §2
# Enterococcus faecalis [11] = experiment: Synergistic antimicrobial activity against Enterococcus faecalis ATCC 51299 after 20 hrs in presence of linezolid by checkerboard assay; assay type: functional; outline: as §1
# Enterococcus faecalis [12] = experiment: Antibacterial activity against vancomycin-resistant Enterococcus faecalis ATCC 51299 assessed as ratio of MIC after and before 6 serial passages measured after 18 hrs by broth microdillution method; assay type: functional
# Outline: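 Multi-step selection over 14 passages in two weeks. McFarland 0.5 inoculum diluted 1:300 in TSB (E. faecalis) or BHI (E. faecium) to 1 × 10^5 CFU/mL. Each passage reinoculated at ~5 × 10^5 CFU/mL from the sub-inhibitory well of the previous plate. Compounds serially diluted in triplicate, incubated ≥18 h at 37 °C, MIC read visually. Resistance defined as >4-fold MIC rise.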
# Pseudomonas aeruginosa [13] = experiment: Antibacterial activity against Pseudomonas aeruginosa ATCC 15442 after 18 to 22 hrs in presence of 1/4 times MIC colistin by broth microdilution method; assay type: functional
# Outline: (§3)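 Broth microdilution per CLSI guidelines. Gram-negatives grown in TSB. Each strain tested alone and again with colistin at ¼ × MIC to permeabilize the outer membrane. Plates incubated at 37 °C for 18–22 h. MIC read as the lowest concentration showing no visible growth.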
# [14] = Induction of proton motive force collapse in Escherichia coli inverted membrane vesicle in presence of ATP-driven PMF generation system by ACMA-based fluorescence assay; assay type: functional, cell membranes
# Outline: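 E. coli inverted membrane vesicles (0.1 mg/mL membrane protein) with 2 μM ACMA and 0.5 mM ATP or succinate, in 10 mM HEPES-KOH, 5 mM MgSO4, 100 mM KCl, pH 7.5. Proton gradient followed by ACMA fluorescence (ex 410/em 480 nm). EC50 taken from dose-response curves. CCCP used as reference uncoupler.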
# Klebsiella pneumoniae = experiment: Antibacterial activity against Klebsiella pneumoniae BAA-1706 after 18 to 22 hrs in absence of colistin by broth microdilution method; assay type: functional
# Escherichia coli [15] = experiment: Antibacterial activity against Escherichia coli 1411 harboring delta-acrAB after 18 to 22 hrs in absence of colistin by broth microdilution method; assay type: functional
# Escherichia coli [16] = experiment: Antibacterial activity against Escherichia coli 1411 after 18 to 22 hrs in absence of colistin by broth microdilution method; assay type: functional; outline: as §3
# Enterococcus faecalis [17] = experiment: Potentiation of gentamicin-induced antibacterial activity against Enterococcus faecalis ATCC 51299 assessed as gentamicin MIC preincubated for 30 mins followed by gentamicin addition measured after 18 to 21 hrs; assay type: functional
# Outline: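 Enterococcal suspensions at 5×10^5 CFU/mL preincubated with compound at ½ × MIC for 30 min at room temperature.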
# Enterococcus faecium [18] = experiment: Antibacterial activity against vancomycin-resistant Enterococcus faecium clinical isolates after 18 to 22 hrs by broth microdilution method; assay type: functional
# Outline: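 CLSI broth microdilution against panels of enterococcal isolates. E. faecalis grown in TSB, E. faecium in BHI, 37 °C for 18–22 h. MIC is the lowest concentration without visible growth. MIC50 is the value inhibiting 50% of isolates in each group.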
smiles,measurement,setting,value
CCCCc1ccc(-c2nc(C)c(/C(C)=N/NC(=N)N)s2)cc1,Activity,Enterococcus faecalis [1],inactive
same,Activity,Enterococcus faecalis [2],Active
same,IC50,[3],6 µM
same,Activity,Escherichia coli [4],Active
same,fractional inhibitory concentration index (FICI),Enterococcus faecalis [5],2
same,MIC,Pseudomonas aeruginosa [6],64 µg/mL
same,Activity,Enterococcus faecium [7],Active
same,Activity,Escherichia coli [8],Active
same,Activity,HRT-18 cell line [9],Non-Toxic
same,Activity,Caenorhabditis elegans,Non-Toxic
same,Activity,HRT-18 cell line [10],Non-Toxic
same,fractional inhibitory concentration index (FICI),Enterococcus faecalis [11],2
same,Ratio,Enterococcus faecalis [12],1
same,MIC,Pseudomonas aeruginosa [13],1 µg/mL
same,EC50,[14],12 µM
same,MIC,Klebsiella pneumoniae,16 µg/mL
same,MIC,Escherichia coli [15],4 µg/mL
same,MIC,Escherichia coli [16],64 µg/mL
same,Activity,Enterococcus faecalis [17],inactive
same,MIC50,Enterococcus faecium [18],2 µg/mL
